ChEMBL document CHEMBL2176891, “Structural investigation of anti-Trypanosoma cruzi 2-iminothiazolidin-4-ones allows the identification of agents with efficacy in infected mice” (J Med Chem, 2012)
Activity calls are given as the source filed them. The rule behind the calls is not given here.

Key:
Trypanosoma cruzi [1] = assay: Antitrypanosomal activity against trypomastigotes of Trypanosoma cruzi Y infected in LLC-MK2 cells assessed as parasite motility after 24 hrs; type: functional, organism-based; settings: LLC-MK2, 24 h
Method in brief: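 Y strain bloodstream trypomastigotes taken from LLC-MK2 culture supernatant, 4 × 10⁵ cells/well. Five compound concentrations (DMSO), triplicate, 24 h at 37 °C, 5% CO₂. Viable parasites judged by motility in a Neubauer chamber. Inhibition calculated relative to untreated culture; IC50 by nonlinear regression.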

Trypanosoma cruzi [2] = assay: Antitrypanosomal activity against epimastigotes of Trypanosoma cruzi Y in axenic culture assessed as parasite motility after 11 days; settings: 264 h
[3] = target: Cruzipain (Trypanosoma cruzi) (UniProt P25779); assay: Inhibition of Trypanosoma cruzi recombinant cruzain using Z-FR-AMC as substrate at 20 uM preincubated for 10 mins before substrate addition
Cruzipain (Trypanosoma cruzi), sequence (P25779 123-467 limits assumed): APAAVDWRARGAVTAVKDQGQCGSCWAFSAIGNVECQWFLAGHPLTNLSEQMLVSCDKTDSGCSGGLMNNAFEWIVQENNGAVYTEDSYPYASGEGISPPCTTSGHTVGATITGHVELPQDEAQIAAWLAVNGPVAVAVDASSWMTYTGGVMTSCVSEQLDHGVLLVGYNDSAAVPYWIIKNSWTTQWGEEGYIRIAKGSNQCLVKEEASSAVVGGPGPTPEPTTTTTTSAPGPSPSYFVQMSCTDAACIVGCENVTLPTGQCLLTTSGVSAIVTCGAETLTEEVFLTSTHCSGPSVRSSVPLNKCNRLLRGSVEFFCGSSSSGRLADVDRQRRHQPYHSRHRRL

[4] = Cytotoxicity against BALB/c mouse splenocytes assessed as highest nontoxic concentration by measuring [3H]-thymidine incorporation after 24 hrs by beta-radiation counting; type: cell-based, Splenocyte; settings: mouse, splenocytes, read-out: Activity
Method in brief: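 BALB/c splenocytes, 5 × 10⁶ cells/well in RPMI-1640 with 10% FBS. Compound in DMSO at 1.0, 10 and 100 μg/mL or more, triplicate; untreated and saponin controls. 24 h at 37 °C, 5% CO₂. 1.0 μCi ³H-thymidine added, incorporation read by β-counting as % of untreated. Highest nontoxic concentration estimated.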

Trypanosoma cruzi [5] = assay: Antitrypanosomal activity against trypomastigotes of Trypanosoma cruzi Y infected in mouse peritoneal macrophages assessed as reduction of intracellular parasite level at 10 uM after 4 days; type: functional, organism-based
Method in brief: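 Peritoneal exudate macrophages, 2 × 10⁵/well on coverslips, infected with Y strain trypomastigotes at 10 parasites per macrophage for 2 h, then washed. Compound in DMSO added for 6 h, medium replaced, culture continued 4 days. After methanol fixation and Giemsa staining, 100 cells per slide counted for % infected macrophages and amastigotes per cell. IC50 based on % infected cells versus untreated.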

[6] = target: Cruzipain (Trypanosoma cruzi) (UniProt P25779); assay: Inhibition of Trypanosoma cruzi recombinant cruzain using Z-FR-AMC as substrate at 100 uM preincubated for 10 mins before substrate addition
Method in brief: (§1)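 Recombinant cruzain preincubated 10 min at room temperature with compound (DMSO) in phosphate buffer containing EDTA, 100 mM NaCl and DTT. Z-FR-AMC then added; final 0.5 nM enzyme and 2 μM substrate. Fluorescence read at 1, 5 and 10 min; % inhibition versus no-inhibitor control. Single-point values are triplicate means; IC50 by nonlinear regression from multiple concentrations. Some runs used 0.01% Triton X-100.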

Cruzipain = Cruzipain (Trypanosoma cruzi, UniProt P25779); assay: Inhibition of Trypanosoma cruzi recombinant cruzain using Z-FR-AMC as substrate preincubated for 10 mins before substrate addition; method in brief: as §1
Cruzipain, sequence (P25779 whole entry): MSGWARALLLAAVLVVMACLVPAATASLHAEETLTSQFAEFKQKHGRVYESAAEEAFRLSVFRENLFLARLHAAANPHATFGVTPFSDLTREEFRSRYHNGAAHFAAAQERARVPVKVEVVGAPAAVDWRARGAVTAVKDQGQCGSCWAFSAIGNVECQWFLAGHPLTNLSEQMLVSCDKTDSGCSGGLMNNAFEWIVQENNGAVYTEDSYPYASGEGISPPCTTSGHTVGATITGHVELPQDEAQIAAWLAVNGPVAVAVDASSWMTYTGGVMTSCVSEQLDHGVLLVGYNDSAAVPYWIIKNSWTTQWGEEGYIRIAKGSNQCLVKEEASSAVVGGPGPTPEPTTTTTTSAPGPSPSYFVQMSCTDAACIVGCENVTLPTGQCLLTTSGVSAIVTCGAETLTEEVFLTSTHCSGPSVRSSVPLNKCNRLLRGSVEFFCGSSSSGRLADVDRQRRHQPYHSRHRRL

Cathepsin S = Cathepsin S (Homo sapiens, UniProt P25774); assay: Inhibition of recombinant cathepsin S using ZFR-pNA as substrate preincubated for 45 mins
Cathepsin S, sequence (P25774 whole entry): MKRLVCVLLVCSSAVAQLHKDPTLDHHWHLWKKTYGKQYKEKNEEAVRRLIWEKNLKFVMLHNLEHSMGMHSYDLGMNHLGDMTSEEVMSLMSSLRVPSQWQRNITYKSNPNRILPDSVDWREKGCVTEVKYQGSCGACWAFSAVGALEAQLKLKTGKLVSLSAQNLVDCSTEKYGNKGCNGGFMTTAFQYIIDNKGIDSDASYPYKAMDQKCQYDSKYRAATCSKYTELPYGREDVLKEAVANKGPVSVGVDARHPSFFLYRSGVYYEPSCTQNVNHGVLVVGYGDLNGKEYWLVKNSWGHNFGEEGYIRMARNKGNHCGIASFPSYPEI
Method in brief: (§2)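 Recombinant cathepsin L or S activated with 1 mM DTT in 0.1 M acetate pH 5.5. Preincubated 45 min at room temperature with compound in phosphate buffer with 0.1% BSA, 1 mM EDTA and 0.001% Tween. Z-FR-pNA added, reaction 5 min; final 30 nM enzyme and 5.0 μM substrate. Triplicate runs; IC50 from at least seven concentrations.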

Procathepsin L [7] = target: T1, Procathepsin L (Homo sapiens, UniProt P07711); assay: Inhibition of recombinant cathepsin L using ZFR-pNA as substrate preincubated for 45 mins; method in brief: as §2
Target sequence in this assay (P07711 whole entry): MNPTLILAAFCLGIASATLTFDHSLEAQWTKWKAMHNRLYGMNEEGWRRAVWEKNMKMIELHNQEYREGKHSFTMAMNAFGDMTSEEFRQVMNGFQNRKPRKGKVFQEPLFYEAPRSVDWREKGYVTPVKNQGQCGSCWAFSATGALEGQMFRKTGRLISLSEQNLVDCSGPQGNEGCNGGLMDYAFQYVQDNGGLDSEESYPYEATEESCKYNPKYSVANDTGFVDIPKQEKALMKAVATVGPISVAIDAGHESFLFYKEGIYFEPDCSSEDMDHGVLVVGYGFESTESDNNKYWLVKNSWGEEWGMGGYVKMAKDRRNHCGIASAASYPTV

Procathepsin L [8] = target: T1, Procathepsin L; assay: Inhibition of recombinant cathepsin L using ZFR-pNA as substrate at 100 uM preincubated for 45 mins; method in brief: as §2
Target sequence in this assay (P07711 114-333 limits assumed): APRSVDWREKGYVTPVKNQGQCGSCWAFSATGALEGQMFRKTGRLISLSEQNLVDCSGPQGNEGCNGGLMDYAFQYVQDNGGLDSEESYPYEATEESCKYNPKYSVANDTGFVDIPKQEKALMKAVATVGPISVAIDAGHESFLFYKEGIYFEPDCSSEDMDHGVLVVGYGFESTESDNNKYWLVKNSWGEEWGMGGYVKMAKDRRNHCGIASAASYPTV

Trypanosoma cruzi [9] = assay: Inhibition of trypomastigotes of Trypanosoma cruzi Y invasion to mouse peritoneal macrophages at 50 uM […]; type: functional, organism-based
[10] = Solubility of the compound in 0.1 M sodium acetate pH 5.5; type: physicochemical; settings: buffer
[11] = target: Cruzipain (Trypanosoma cruzi) (UniProt P25779); assay: Inhibition of Trypanosoma cruzi recombinant cruzain using Z-FR-AMC as substrate at 20 uM preincubated for 10 mins before substrate addition in presence of 0.01% of Triton X-100; method in brief: as §1

| SMILES | IC50 (Trypanosoma cruzi [1]) [µM] | IC50 (Trypanosoma cruzi [2]) [µM] | inhibition [3] | MNTC at 24 h [4] [µg/mL] | other results |
| --- | --- | --- | --- | --- | --- |
| COc1ccc(-c2csc(N/N=C(\C)COc3ccccc3)n2)cc1 | 17.8 | 14.9 | inactive | 100 |  |
| C/C(COc1ccccc1)=N\Nc1nc(-c2ccc(F)cc2)cs1 | 11.5 | 41.3 | inactive | > 100 |  |
| C/C(COc1ccccc1)=N\Nc1nc(-c2ccc(Cl)cc2)cs1 |  | 57.1 | 13% | 100 |  |
| C/C(COc1ccccc1)=N\Nc1nc(-c2ccc(Br)cc2)cs1 |  | 49.8 | 25% | 100 |  |
| C/C(COc1ccccc1)=N\Nc1nc(-c2ccc([N+](=O)[O-])cc2)cs1 | 5.7 | 1.9 | inactive | 100 | Activity (Trypanosoma cruzi [5]): Active |
| C/C(COc1ccccc1)=N\Nc1nc(-c2cccc([N+](=O)[O-])c2)cs1 | 3.8 | 4 | inactive | 100 |  |
| C/C(COc1ccccc1)=N\Nc1nc(-c2ccc(Cl)c(Cl)c2)cs1 | 17 | 19 | 20% | 25 |  |
| C/C(COc1ccccc1)=N\Nc1nc(-c2ccc(Cl)cc2Cl)cs1 | 17 | 42.2 | 40% | < 1 |  |
| C/C(COc1ccccc1)=N\Nc1nc(-c2ccc(Cl)c(Cl)c2Cl)cs1 |  |  | inactive | > 1 |  |
| C/C(COc1ccccc1)=N\Nc1nc(-c2ccc(C(C)(C)C)cc2)cs1 |  |  | inactive | 50 |  |
| C/C(COc1ccccc1)=N\Nc1nc(-c2ccc3ccccc3c2)cs1 | 36.4 | 83 | inactive | > 100 |  |
| C/C(COc1ccccc1)=N\Nc1nc(-c2ccco2)cs1 | 17.7 |  |  | > 100 | inhibition [6]: 4.7% |
| C/C(COc1ccccc1)=N\Nc1nc(-c2cccs2)cs1 | 37.6 | 16.6 |  | 50 | inhibition [6]: 30% |
| C/C(COc1ccccc1)=N\N=c1\scc(-c2ccccc2)n1C | 175 | 25.6 | inactive | 10 |  |
| C/C(COc1ccccc1)=N\N=c1\scc(-c2ccccc2)n1-c1ccccc1 | 61.1 | 2.6 | inactive | > 100 |  |
| C/C(COc1ccccc1)=N\N=C1\SCC(=O)N1c1ccccc1 | 18 | 25.8 | 66% | > 100 | IC50 (Cruzipain; read-out: IC50): 10.2 µM; IC50 (Cathepsin S): > 100 µM; IC50 (Procathepsin L [7]): > 100 µM; inhibition (Procathepsin L [8]): 0% |
| C/C(COc1ccccc1)=N\Nc1nc(-c2ccccn2)cs1 | 34.8 | 11.8 | inactive | 100 |  |
| C/C(COc1ccccc1)=N\Nc1nc(-c2cccnc2)cs1 | 12.3 | 20.5 | inactive | 100 |  |
| C/C(COc1ccccc1)=N\Nc1nc(-c2ccncc2)cs1 | 3.9 | 4 |  | 100 | Activity (Trypanosoma cruzi [5]): inactive; inhibition [6]: 13.3%; inhibition (Trypanosoma cruzi [9]): inactive |
| C/C(COc1ccccc1)=N\Nc1nc(-c2ccc(C)cc2)cs1 | 49.7 | 67 | inactive | 100 |  |

| SMILES | IC50 (Trypanosoma cruzi [1]) [µM] | IC50 (Trypanosoma cruzi [2]) [µM] | inhibition [3] | MNTC at 24 h [4] [µg/mL] | other results |
| --- | --- | --- | --- | --- | --- |
| C/C(COc1ccccc1)=N\N=C1\SCC(=O)N1C |  |  | 0% | > 100 | IC50 (Cruzipain): ND(Insoluble) |
| C[C@@H]1[C@H](O)[C@@H](C)/C=C/C=C/C=C/C=C/C=C/C=C/C=C/[C@H](O[C@@H]2O[C@H](C)[C@@H](O)[C@H](N)[C@@H]2O)C[C@@H]2O[C@](O)(C[C@@H](O)C[C@@H](O)[C@H](O)CC[C@@H](O)C[C@@H](O)CC(=O)O[C@H]1C)C[C@H](O)[C@H]2C(=O)O |  |  |  |  | inhibition (Trypanosoma cruzi [9]): Active |
| C/C(COc1ccccc1)=N\N=C1\SC(c2ccccc2)C(=O)N1C (racemic) | 18 | 12 | 27% | > 100 | solubility [10]: Insoluble; IC50 (Cruzipain): ND(Insoluble) |
| C/C(COc1ccccc1)=N\N=C1\SC(C)C(=O)N1c1ccccc1 (racemic) | 29 | 31.8 | 50% | 100 | Activity (Trypanosoma cruzi [5]): Active; IC50 (Cruzipain; read-out: IC50): 10.8 µM; inhibition (Procathepsin L [8]): 0% |
| CCC1S/C(=N/N=C(\C)COc2ccccc2)N(c2ccccc2)C1=O (racemic) | 5.8 | 11.1 | 66% | 100 | Activity (Trypanosoma cruzi [5]): Active; IC50 (Cruzipain; read-out: IC50): 9.5 µM; IC50 (Cathepsin S): > 100 µM; IC50 (Procathepsin L [7]): > 100 µM; inhibition [11]: 64%; inhibition (Procathepsin L [8]): 4% |
| C/C(COc1ccccc1)=N\N=C1\SC(c2ccccc2)C(=O)N1c1ccccc1 (racemic) | 11.1 | 15.6 | 43% | > 100 | solubility [10]: Insoluble; IC50 (Cruzipain): ND(Insoluble); inhibition (Procathepsin L [8]): 15% |
| C/C(COc1ccccc1)=N\N=C1\SC(c2ccccc2)C(=S)N1c1ccccc1 (racemic) | 11.2 | 4.2 | 72% | 100 | IC50 (Cruzipain; read-out: IC50): 7 µM; IC50 (Procathepsin L [7]): 10.8 µM; inhibition [11]: 79%; inhibition (Procathepsin L [8]): 89% |
| CCC1S/C(=N/N=C(\C)COc2ccccc2)NC1=S (racemic) | 31.5 | 26.1 | 48% | 25 | IC50 (Cruzipain; read-out: IC50): 18.7 µM; IC50 (Procathepsin L [7]): 13.8 µM; inhibition (Procathepsin L [8]): 81% |
| CCC1S/C(=N/N=C(\C)COc2ccccc2)N(c2ccc(C)cc2)C1=O (racemic) | 19.9 | 15 | 65% | 100 | IC50 (Cruzipain; read-out: IC50): 11.8 µM |
| CCC1S/C(=N/N=C(\C)COc2ccccc2)N(c2ccc(OC)cc2)C1=O (racemic) | 9 | 6.8 | 71% | 100 | IC50 (Cruzipain; read-out: IC50): 8.7 µM |
| CCC1S/C(=N/N=C(\C)COc2ccccc2)N(C2CCCCC2)C1=O (racemic) |  |  | 10% | > 100 |  |
| C/C(COc1ccccc1)=N\N=C1/NC(=O)C(C)S1 (racemic) |  |  | 3% | > 100 | inhibition (Procathepsin L [8]): 0% |
| CCC1S/C(=N/N=C(\C)COc2ccccc2)NC1=O (racemic) |  |  | 5% | > 100 | inhibition (Procathepsin L [8]): 5% |
| C/C(COc1ccccc1)=N\N=C1/NC(=O)C(C(C)C)S1 (racemic) | 16.8 | 12.2 | 60.8% | > 100 | IC50 (Cruzipain; read-out: IC50): 18.9 µM; inhibition (Procathepsin L [8]): 11% |
| C/C(COc1ccccc1)=N\N=C1/NC(=O)C(c2ccccc2)S1 (racemic) | 18.7 | 34.8 | 63% | 25 | solubility [10]: Insoluble; inhibition [6]: 63% |
| C/C(COc1ccccc1)=N\N=C1\SC(C)C(=O)N1C (racemic) |  |  | 0% | 25 |  |
| CCC1S/C(=N/N=C(\C)COc2ccccc2)N(C)C1=O (racemic) |  |  | 50% | > 100 | IC50 (Cruzipain; read-out: IC50): 31.9 µM; IC50 (Cathepsin S): > 100 µM; IC50 (Procathepsin L [7]): > 100 µM; inhibition (Procathepsin L [8]): 6% |
| C/C(COc1ccccc1)=N\N=C1\SC(C(C)C)C(=O)N1C (racemic) | 10.7 | 14 | 81% | > 100 | IC50 (Cruzipain; read-out: IC50): 8 µM; IC50 (Cathepsin S): > 100 µM; IC50 (Procathepsin L [7]): > 100 µM; inhibition (Procathepsin L [8]): 0% |
| CC1CS(=O)(=O)CCN1/N=C/c1ccc([N+](=O)[O-])o1 (stereo not drawn) [NIFURTIMOX] | 2.7 | 1.9 |  | 1 |  |
